Test results published in ChEMBL document CHEMBL4715780, “Biological evaluation of tetracationic compounds based on two 1,4-diazabicyclo[2.2.2]octane moieties connected by different linkers” (Bioorg Med Chem, 2016).

Assays:
Pseudomonas aeruginosa [1] = test: Bactericidal activity against Pseudomonas aeruginosa ATCC 9027 assessed as reduction in colony forming unit at 5 ug/ml measured at 6 hrs by time kill assay relative to control; format: functional; design: scale not given: the % may be the effect or the level left; settings: dose 5 µg/ml
In short: (§1)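 Overnight Pseudomonas aeruginosa culture adjusted in Mueller–Hinton broth to about 2.5 × 10⁵ CFU/mL. Compound added at 2.5, 5 or 10 µg/mL, then incubated at 37 °C with shaking (580 rpm) for 22 h. Viable colonies counted on plates at 2, 4, 6, 8 and 22 h. Quantification limit 100 CFU/mL; triplicate.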

[2] = Cytotoxicity against human MCF7 cells assessed as reduction in cell viability measured after 24 hrs by MTT assay; format: cell-based
In short: (§2)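 HEK293T or MCF-7 cells in IMDM with 10% FBS, seeded at 20,000 per well and grown overnight. Compounds at […] in fresh medium for 24 h at 37 °C, 5% CO₂. MTT then added for 4 h, precipitate dissolved overnight in SDS-HCl, absorbance read at 570 nm. Viability expressed relative to untreated cells, giving CC₅₀. Duplicate wells, at least two independent repeats.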

Candida albicans = test: Antifungal activity against Candida albicans CEMTC 34 assessed as concentration required to inhibit visible growth by CLSI protocol based serial microdilution method; format: functional
In short: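 Candida albicans grown in Sabouraud dextrose broth with two-fold serial compound dilutions from water stocks; final inoculum about 5 × 10⁵ CFU/mL. Incubated at 37 °C with orbital shaking (580 rpm). MIC is the lowest concentration preventing growth, by absorbance at 595 nm. MFC is the lowest concentration with no visible growth. Duplicates in two separate experiments.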

Pseudomonas aeruginosa [3] = test: Antibacterial activity against Pseudomonas aeruginosa ATCC 9027 assessed as bacterial growth inhibition by CLSI protocol based serial microdilution method; format: functional
[4] = Selectivity index, ratio of CC50 for HEK293T cells assessed as reduction in cell viability measured after 24 hrs by MTT assay to MIC for Escherichia coli ATCC 25922 assessed as bacterial growth inhibition by CLSI protocol based serial microdilution method; format: toxicity; settings: human, read-out: Selectivity Index
Pseudomonas aeruginosa [5] = test: Bactericidal activity against Pseudomonas aeruginosa ATCC 9027 assessed as colony forming unit at 5 ug/ml measured at 2 hrs by time kill assay (reference value: 3.6 x 10^5 CFU/ml); format: functional; settings: dose 5 µg/ml; in short: as §1
Staphylococcus aureus [6] = test: Antibacterial activity against methicillin-resistant Staphylococcus aureus CEMTC 707 assessed as concentration required to inhibit visible growth by CLSI protocol based serial microdilution method; format: functional
Pseudomonas aeruginosa [7] = test: Antibacterial activity against Pseudomonas aeruginosa ATCC 9027 assessed as concentration required to inhibit visible growth by CLSI protocol based serial microdilution method; format: functional
Pseudomonas aeruginosa [8] = test: Bactericidal activity against Pseudomonas aeruginosa ATCC 9027 assessed as colony forming unit at 10 ug/ml measured at 4 hrs by time kill assay (reference value: 1.2 x 10^7 CFU/ml); format: functional; settings: dose 10 µg/ml; in short: as §1
Pseudomonas aeruginosa [9] = test: Bactericidal activity against Pseudomonas aeruginosa ATCC 9027 assessed as reduction in colony forming unit at 5 ug/ml measured at 4 hrs by time kill assay relative to control; format: functional; design: scale not given: the % may be the effect or the level left; settings: dose 5 µg/ml; in short: as §1
Staphylococcus aureus [10] = test: Antibacterial activity against methicillin-resistant Staphylococcus aureus CEMTC 1850 assessed as bacterial growth inhibition by CLSI protocol based serial microdilution method; format: functional
Pseudomonas aeruginosa [11] = test: Bactericidal activity against Pseudomonas aeruginosa ATCC 9027 assessed as reduction in colony forming unit at 5 ug/ml measured at 22 hrs by time kill assay relative to control; format: functional; design: scale not given: the % may be the effect or the level left; settings: dose 5 µg/ml; in short: as §1
Pseudomonas aeruginosa [12] = test: Bactericidal activity against Pseudomonas aeruginosa ATCC 9027 assessed as reduction in colony forming unit at 10 ug/ml measured at 22 hrs by time kill assay relative to control; format: functional; design: scale not given: the % may be the effect or the level left; settings: dose 10 µg/ml; in short: as §1
[13] = Cytotoxicity against MDCK cells assessed as cell death incubated for 48 hrs by MTT assay; format: cell-based, Canis lupus familiaris; settings: dog
[14] = Selectivity index, ratio of CC50 for HEK293T cells assessed as reduction in cell viability measured after 24 hrs by MTT assay to MIC for Proteus vulgaris ATCC 6380 assessed as bacterial growth inhibition by CLSI protocol based serial microdilution method; format: toxicity; settings: human, read-out: Selectivity Index
Staphylococcus aureus [15] = test: Antibacterial activity against methicillin-resistant Staphylococcus aureus CEMTC 1733 assessed as bacterial growth inhibition by CLSI protocol based serial microdilution method; format: functional
Citrobacter freundii = test: Antibacterial activity against Citrobacter freundii ATCC 8090 assessed as concentration required to inhibit visible growth by CLSI protocol based serial microdilution method; format: functional
Pseudomonas aeruginosa [16] = test: Bactericidal activity against Pseudomonas aeruginosa ATCC 9027 assessed as colony forming unit at 2.5 ug/ml measured at 4 hrs by time kill assay (reference value: 1.2 x 10^7 CFU/ml); format: functional; settings: dose 2.5 µg/ml; in short: as §1
Staphylococcus aureus [17] = test: Bactericidal activity against […] Staphylococcus aureus ATCC 25923 assessed as colony forming unit at 1.25 ug/ml measured at 4 hrs by time kill assay (reference value: 7.8 x 10^6 CFU/ml); format: functional; settings: dose 1.25 µg/ml
In short: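 S. aureus overnight culture was adjusted in MHB to ~8 × 10⁵ CFU/mL. Compound was added and the mixture incubated at 37 °C with shaking (580 rpm) for 22 h. Aliquots were plated for colony counts at 2, 4, 6, 8 and 22 h, with a quantification limit of 100 CFU/mL. Runs were done in triplicate.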

[18] = Selectivity index, ratio of CC50 for MDCK cells to EC50 for Influenza A virus (A/Puerto Rico/8/34 (H1N1)) infected in MDCK cells; format: toxicity, cell-based; settings: dog, read-out: Ratio CC50/EC50
In short: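 Ratio of CC₅₀ to EC₅₀, both in MDCK cells, with cytotoxicity run in parallel with the antiviral assay. EC₅₀ is the concentration halving virus production (0.3 log₁₀ EID₅₀ titre drop). It was obtained after 1 h compound pre-incubation, infection, 48 h at 37 °C, and hemagglutination read-out with 1% chicken erythrocytes.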

Pseudomonas aeruginosa [19] = test: Bactericidal activity against Pseudomonas aeruginosa ATCC 9027 assessed as colony forming unit at 10 ug/ml measured at 22 hrs by time kill assay (reference value: 1.7 x 10^9 CFU/ml); format: functional; settings: dose 10 µg/ml; in short: as §1
Pseudomonas aeruginosa [20] = test: Bactericidal activity against Pseudomonas aeruginosa ATCC 9027 assessed as reduction in colony forming unit at 10 ug/ml measured at 2 hrs by time kill assay relative to control; format: functional; design: scale not given: the % may be the effect or the level left; settings: dose 10 µg/ml; in short: as §1
[21] = Cytotoxicity against HEK293T cells assessed as reduction in cell viability measured after 24 hrs by MTT assay; format: cell-based, HEK-293T; settings: human; in short: as §2
Influenza A virus = test: Antiviral activity against Influenza A virus (A/Puerto Rico/8/34 (H1N1) infected in MDCK cells assessed as decrease in viral titer preincubated for 1 hr followed by viral infection and cultivated for 48 hrs followed by supernatant transferred to chicken erythrocyte for 1 hr followed by measuring ability to cause positive hemagglutination; format: functional, organism-based; settings: A/Puerto Rico/8/1934(H1N1)
In short: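 MDCK monolayers in MEM were pre-incubated with compound for 1 h at 37 °C, then infected with 10-fold virus dilutions (10⁻¹–10⁻⁶) and held 48 h at 37 °C, 5% CO₂. Supernatant was mixed with an equal volume of 1% chicken erythrocytes, 60 min at room temperature. Titre was taken from the highest dilution giving full agglutination (log₁₀ EID₅₀). Triplicate per concentration.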

Escherichia coli = test: Antibacterial activity against Escherichia coli ATCC 25922 assessed as bacterial growth inhibition by CLSI protocol based serial microdilution method; format: functional
Staphylococcus aureus [22] = test: Antibacterial activity against methicillin-resistant Staphylococcus aureus CEMTC 1850 assessed as concentration required to inhibit visible growth by CLSI protocol based serial microdilution method; format: functional

## CCCCCCCCCCCC[N+]12CC[N+](CCC[N+]34CC[N+](CCCCCCCCCCCC)(CC3)CC4)(CC1)CC2
Pseudomonas aeruginosa [1]
  Activity: >=99.9%
[2]
  CC50 at 24 h: 5 µg/mL
Candida albicans
  MFC: 6.3 µg/mL
Pseudomonas aeruginosa [3]
  MIC: 1.6 µg/mL
[4]
  selectivity ratio at 24 h: 4
Pseudomonas aeruginosa [5]
  Activity: <100 CFU/ml
Staphylococcus aureus [6]
  MBC: 1 µg/mL
Pseudomonas aeruginosa [7]
  MBC: 3.1 µg/mL
Pseudomonas aeruginosa [8]
  Activity: <100 CFU/ml
Pseudomonas aeruginosa [9]
  Activity: >=99.9%
Staphylococcus aureus [10]
  MIC: 1 µg/mL
Pseudomonas aeruginosa [11]
  Activity: >=99.9%
Pseudomonas aeruginosa [12]
  Activity: >=99.9%
[13]
  CC50 at 48 h: 12.8 µg/mL
[14]
  selectivity ratio at 24 h: < 1
Staphylococcus aureus [15]
  MIC: 1 µg/mL
Citrobacter freundii
  MBC: 3.1 µg/mL
Pseudomonas aeruginosa [16]
  Activity: <100 CFU/ml
Staphylococcus aureus [17]
  Activity: <100 CFU/ml
[18]
  selectivity ratio: 7
Pseudomonas aeruginosa [19]
  Activity: <100 CFU/ml
Pseudomonas aeruginosa [20]
  Activity: >=99.9%
[21]
  CC50 at 24 h: 6.5 µg/mL
Influenza A virus
  EC50: 1.9 µg/mL
Escherichia coli
  MIC: 1.6 µg/mL
Staphylococcus aureus [22]
  MBC: 1 µg/mL

## CCCCCCCCCCCC[N+]12CC[N+](Cc3ccccc3C[N+]34CC[N+](CCCCCCCCCCCC)(CC3)CC4)(CC1)CC2
Pseudomonas aeruginosa [1]
  Activity: >=99.9%
[2]
  CC50 at 24 h: 4 µg/mL
Candida albicans
  MFC: 6.3 µg/mL
Pseudomonas aeruginosa [3]
  MIC: 1.6 µg/mL
[4]
  selectivity ratio at 24 h: 3
Pseudomonas aeruginosa [5]
  Activity: 130 CFU/ml
Staphylococcus aureus [6]
  MBC: 1 µg/mL
Pseudomonas aeruginosa [7]
  MBC: 3.1 µg/mL
Pseudomonas aeruginosa [8]
  Activity: <100 CFU/ml
Pseudomonas aeruginosa [9]
  Activity: >=99.9%
Staphylococcus aureus [10]
  MIC: 0.5 µg/mL
Pseudomonas aeruginosa [11]
  Activity: >=99.9%
Pseudomonas aeruginosa [12]
  Activity: >=99.9%
[13]
  CC50 at 48 h: 1.9 µg/mL
[14]
  selectivity ratio at 24 h: < 1
Staphylococcus aureus [15]
  MIC: 1 µg/mL
Citrobacter freundii
  MBC: 1.6 µg/mL
Pseudomonas aeruginosa [16]
  Activity: 1300 CFU/ml
Staphylococcus aureus [17]
  Activity: <100 CFU/ml
[18]
  selectivity ratio: 2
Pseudomonas aeruginosa [19]
  Activity: <100 CFU/ml
Pseudomonas aeruginosa [20]
  Activity: ≥ 99.9%
[21]
  CC50 at 24 h: 4 µg/mL
Influenza A virus
  EC50: 1 µg/mL
Escherichia coli
  MIC: 1.6 µg/mL
Staphylococcus aureus [22]
  MBC: 1 µg/mL
